# Measured values from publication PMC2875079 (Journal of medicinal chemistry, 2010).
# B1: mouse SphK2 (Mus musculus) (protein)
# chain: MAPPPLLPVAASTPILHGEFGSYPANGPRFALTLTTQALHIQRLRPKPEARPRDGLVSLDEVSGCGTLQSRSPEDTAAYFCIYTYPRGRRGGRRRATRTFRADGATTYEENRAEAQRWATALTCLLRGVPLSGDQEITPELLPRKPRLLILVNPFGGRGLAWQRCMDHVVPMISEAGLSFNLIQTERQNHARELVQGLSLSEWEGIVTVSGDGLLYEVLNGLLDRPDWEDAVRMPIGVLPCGSGNALAGAVNHHGGFEQVVGVDLLLNCSLLLCRGGSHPLDLLSVTLASGSRCFSFLSVAWGFLSDVDIHSERFRALGSARFTLGAVLGLASLHTYRGRLSYLPATTEPALPIPGHSLPRAKSELVLAPAPAPAATHSPLHRSVSDLPLPLPQPALVSPGSPEPLPDLSLNGGGPELTGDWGGAGDAPLSPDPLLPSSPNALKTAQLSPIAEGPPEMPASSGFLPPTHSAPEASTWGPVDHLLPPLGSPLPQDWVTIEGEFVLMLGILPSHLCADLMAAPHARFDDGVVHLCWVRSGISRAALLRILLAMEHGNHFSLGCPHLGYAAARAFRLEPLTPRGLLTVDGELVEYGPIQAQVHPGLATLLTGPAGQKPQA
# B2: Human SphK1 (Homo sapiens) (protein)
# chain: MDPAGGPRGVLPRPCRVLVLLNPRGGKGKALQLFRSHVQPLLAEAEISFTLMLTERRNHARELVRSEELGRWDALVVMSGDGLMHEVVNGLMERPDWETAIQKPLCSLPAGSGNALAASLNHYAGYEQVTNEDLLTNCTLLLCRRLLSPMNLLSLHTASGLRLFSVLSLAWGFIADVDLESEKYRRLGEMRFTLGTFLRLAALRTYRGRLAYLPVGRVGSKTPASPVVVQQGPVDAHLVPLEEPVPSHWTVVPDEDFVLVLALLHSHLGSEMFAAPMGRCAAGVMHLFYVRAGVSRAMLLRLFLAMEKGRHMEYECPYLVYVPVVAFRLEPKDGKGVFAVDGELMVSEAVQGQVHPNYFWMVSGCVEPPPSWKPQQMPPPEEPL
# Experiments:
# SphKs = conditions: cited from earlier work
# [1] = in water and DMSO; cited from earlier work
# SphK1 = conditions: read-out: KM of SphK1 for sphingosine; cited from earlier work
# SphK2 = conditions: read-out: KM of SphK2 for sphingosine; cited from earlier work
# Human SphK1 = Human SphK1 (Homo sapiens, UniProt Q9NYA1); assay: Sphingosine kinase assay, recombinant SphK1; assay type: biochemical; conditions: for Inhibition of SphK1: at concentrations up to 100 μM
# mouse SphK2 = target: T1, mouse SphK2 (Mus musculus, UniProt Q9JIA7); assay: Sphingosine kinase assay, recombinant SphK2; assay type: biochemical; conditions: for Inhibition of SphK2: at concentrations up to 100 μM
# T1 sequence (Q9JIA7 1-617): B1 chain
# [2] = test system: vascular smooth muscle cells; assay: Intracellular S1P concentration by LC/MS in serum-stimulated smooth muscle cells; assay type: cell-based, rat; conditions: pre-treated 30 min, then 10% serum; Figure 3C
# In short: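 Rat aortic smooth muscle cells were pre-treated with test compound for 30 min, then given 10% FBS for 12 h. Cells were washed in PBS and scraped into ice-cold MeOH, then extracted with CHCl3/0.1 M HCl containing 50 pmol C17 S1P internal standard. The organic phase was acetylated (acetic anhydride/pyridine). Analysis used C8 LC with […] ESI-MS/MS (BisAcS1P 462/402), quantified against calibration curves. N=2 biological replicates; mean ± st dev.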
# [3] = test system: vascular smooth muscle cells; assay: Smooth muscle cell proliferation, BrdU incorporation; assay type: cell-based, rat; conditions: pre-treated 30 min, 10% serum 24 hours, Figure 3D
# In short: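 Rat aortic vascular smooth muscle cells were pre-treated 30 min with a dose range of test compound, then stimulated with 10% FBS for 24 h. Proliferation was read as BrdU (10 μM) incorporation by immunoassay. N=6 biological replicates; mean ± st dev; P < 0.05 marked.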
# [4] = test system: vascular smooth muscle cells; assay: Cytotoxicity on visual microscopic inspection; assay type: cell-based; conditions: 10% FBS + compound (10 μM), light microscopy; Figure 3E
# In short: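 Rat aortic vascular smooth muscle cells were imaged by light microscopy at 20× magnification. Conditions were untreated control, 10% FBS, and 10% FBS plus test compound at 10 μM. Cytotoxicity was judged by visual inspection.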
# [5] = test system: vascular smooth muscle cells; assay: Cell viability / cytotoxic response, Promega MultiTox-Fluor Assay; assay type: cell-based; conditions: 0.001 μM – 100 μM, Figure 3F
# In short: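 Rat aortic vascular smooth muscle cells, cultured in vitro. Test compound applied at 0.001–100 μM, with 20 μM cyclosporine A as comparator. Cytotoxicity read with the MultiTox-Fluor fluorescence kit. N=3 biological replicates; mean ± st dev; P < 0.05 marked.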
# [6] = target: diacylglycerol kinase type γ (Homo sapiens, UniProt P49619); assay: Specificity test at recombinant diacylglycerol kinase type γ; assay type: biochemical; conditions: at concentrations up to 100 μM
# Chain of diacylglycerol kinase type γ (P49619 whole entry): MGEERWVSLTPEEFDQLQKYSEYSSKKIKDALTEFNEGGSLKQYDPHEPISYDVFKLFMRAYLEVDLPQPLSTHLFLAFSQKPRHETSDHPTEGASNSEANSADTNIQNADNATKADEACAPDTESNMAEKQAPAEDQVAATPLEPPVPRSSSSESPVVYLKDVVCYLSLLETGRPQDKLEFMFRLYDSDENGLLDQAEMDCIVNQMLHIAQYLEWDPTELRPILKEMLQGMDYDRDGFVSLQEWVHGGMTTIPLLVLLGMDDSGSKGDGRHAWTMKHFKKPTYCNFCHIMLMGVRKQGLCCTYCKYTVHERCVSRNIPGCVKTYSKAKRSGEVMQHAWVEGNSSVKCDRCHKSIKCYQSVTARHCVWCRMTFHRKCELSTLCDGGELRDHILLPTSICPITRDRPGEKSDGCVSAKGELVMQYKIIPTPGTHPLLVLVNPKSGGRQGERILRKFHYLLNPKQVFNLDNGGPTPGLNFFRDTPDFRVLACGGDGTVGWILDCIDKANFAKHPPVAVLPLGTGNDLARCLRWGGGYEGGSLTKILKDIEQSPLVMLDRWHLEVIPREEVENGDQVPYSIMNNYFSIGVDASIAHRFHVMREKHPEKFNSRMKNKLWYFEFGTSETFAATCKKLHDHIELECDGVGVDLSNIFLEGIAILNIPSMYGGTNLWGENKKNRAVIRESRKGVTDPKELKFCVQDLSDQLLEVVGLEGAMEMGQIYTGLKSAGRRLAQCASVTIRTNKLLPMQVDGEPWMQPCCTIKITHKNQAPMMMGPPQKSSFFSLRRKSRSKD
# [7] = target: T2, diacylglycerol kinase type δ1 (Homo sapiens, UniProt Q16760); assay: Specificity test at recombinant diacylglycerol kinase type δ1; assay type: biochemical; conditions: at concentrations up to 100 μM
# T2 sequence (Q16760 1-1170 isoform Q16760-2): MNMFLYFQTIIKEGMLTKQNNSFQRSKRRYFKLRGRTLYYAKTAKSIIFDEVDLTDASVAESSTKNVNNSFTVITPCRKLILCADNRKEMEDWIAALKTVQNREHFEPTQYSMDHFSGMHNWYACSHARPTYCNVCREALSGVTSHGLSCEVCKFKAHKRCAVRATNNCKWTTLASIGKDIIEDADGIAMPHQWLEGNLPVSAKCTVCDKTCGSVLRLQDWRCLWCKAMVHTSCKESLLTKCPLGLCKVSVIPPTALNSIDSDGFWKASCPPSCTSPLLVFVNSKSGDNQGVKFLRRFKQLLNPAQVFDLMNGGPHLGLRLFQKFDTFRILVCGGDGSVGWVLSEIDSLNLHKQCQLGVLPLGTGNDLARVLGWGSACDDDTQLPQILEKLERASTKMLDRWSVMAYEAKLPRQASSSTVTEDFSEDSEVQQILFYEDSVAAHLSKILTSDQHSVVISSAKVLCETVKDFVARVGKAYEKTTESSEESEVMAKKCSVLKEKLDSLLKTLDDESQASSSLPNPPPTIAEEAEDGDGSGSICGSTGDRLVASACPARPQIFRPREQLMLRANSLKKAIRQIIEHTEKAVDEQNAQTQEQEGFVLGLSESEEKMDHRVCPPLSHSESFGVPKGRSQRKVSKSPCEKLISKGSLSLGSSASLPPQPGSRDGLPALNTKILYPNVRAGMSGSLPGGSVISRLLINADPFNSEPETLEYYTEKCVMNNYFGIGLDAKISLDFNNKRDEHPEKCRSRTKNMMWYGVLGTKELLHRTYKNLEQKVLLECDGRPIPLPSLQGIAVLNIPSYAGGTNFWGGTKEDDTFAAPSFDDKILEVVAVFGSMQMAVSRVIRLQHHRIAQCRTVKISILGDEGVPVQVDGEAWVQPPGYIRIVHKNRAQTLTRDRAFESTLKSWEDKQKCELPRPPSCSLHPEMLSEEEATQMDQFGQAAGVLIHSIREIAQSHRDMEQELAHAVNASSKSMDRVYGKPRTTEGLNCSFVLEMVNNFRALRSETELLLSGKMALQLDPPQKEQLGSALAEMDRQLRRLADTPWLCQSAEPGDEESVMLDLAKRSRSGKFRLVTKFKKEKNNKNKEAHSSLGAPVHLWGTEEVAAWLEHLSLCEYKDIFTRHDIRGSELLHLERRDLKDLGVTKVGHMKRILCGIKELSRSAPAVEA
# [8] = target: diacylglycerol kinase type ζ (Homo sapiens, UniProt Q13574); assay: Specificity test at recombinant diacylglycerol kinase type ζ; assay type: biochemical; conditions: at concentrations up to 100 μM
# Chain of diacylglycerol kinase type ζ (Q13574 whole entry): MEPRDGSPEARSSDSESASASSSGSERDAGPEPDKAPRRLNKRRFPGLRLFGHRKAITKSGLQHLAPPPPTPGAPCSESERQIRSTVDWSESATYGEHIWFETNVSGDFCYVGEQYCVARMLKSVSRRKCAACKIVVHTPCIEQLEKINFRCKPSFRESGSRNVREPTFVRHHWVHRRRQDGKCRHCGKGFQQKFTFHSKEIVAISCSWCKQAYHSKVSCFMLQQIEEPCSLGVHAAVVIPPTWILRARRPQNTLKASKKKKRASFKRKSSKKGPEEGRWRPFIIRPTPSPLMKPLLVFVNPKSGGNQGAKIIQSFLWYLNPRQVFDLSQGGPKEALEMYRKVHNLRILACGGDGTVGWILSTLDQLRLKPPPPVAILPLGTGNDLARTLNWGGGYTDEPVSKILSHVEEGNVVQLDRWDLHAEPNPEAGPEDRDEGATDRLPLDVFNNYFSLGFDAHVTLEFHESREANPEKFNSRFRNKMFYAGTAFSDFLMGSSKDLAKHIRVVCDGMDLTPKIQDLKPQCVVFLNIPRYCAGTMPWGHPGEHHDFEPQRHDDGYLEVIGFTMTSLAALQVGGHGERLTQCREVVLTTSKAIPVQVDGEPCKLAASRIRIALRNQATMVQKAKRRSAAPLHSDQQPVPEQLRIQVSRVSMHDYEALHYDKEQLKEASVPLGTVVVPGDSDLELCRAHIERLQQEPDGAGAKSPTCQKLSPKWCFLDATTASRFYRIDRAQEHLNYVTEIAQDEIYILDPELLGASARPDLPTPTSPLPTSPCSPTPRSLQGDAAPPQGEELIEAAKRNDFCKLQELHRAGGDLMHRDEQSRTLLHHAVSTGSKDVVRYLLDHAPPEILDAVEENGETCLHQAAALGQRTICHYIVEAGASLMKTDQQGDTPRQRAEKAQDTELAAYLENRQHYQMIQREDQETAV
# PKCα = PKCα (Homo sapiens, UniProt P17252); assay: Specificity test at PKCα; assay type: biochemical; conditions: at concentrations up to 10 μM
# [9] = substrate: CCCCCCCCCCCCC/C=C/[C@@H](O)[C@@H](N)CO; assay: Sphingosine kinase assay, recombinant SphK2; assay type: biochemical, mouse; conditions: other: substrate D-erythro-sphingosine, absence of inhibitor
# [10] = substrate: CCCCCCCCCCCCC/C=C/[C@@H](O)[C@@H](N)CO; assay: Sphingosine kinase assay, recombinant SphK1; assay type: biochemical, human; conditions: other: substrate D-erythro-sphingosine, absence of inhibitor
molecule,measurement,setting,value
CCCCCCCCCCCCC/C=C/[C@@H](O)[C@H](N)CO [D-(+)-threo-sphingosine],Inhibition of the SphKs,SphKs,weak inhibitor
Cn1cc(NC(=O)c2cc(NC(=O)c3cc(NC=O)cn3C)cn2C)cc1C(=O)NCCC(=N)N [Distamycin A],pKa,[1],11.6
"CCCCCCCCCCCCC/C=C/[C@@H](O)[C@@H](N)CO [Sphingosine, D-erythro-sphingosine]",Km,SphK1,~10 µM
same,Km,SphK2,~5 µM
"CCCCCCCCc1ccc(C(=O)N[C@@H](C)C(=N)N)cc1.Cl [compound 9, (S)-N-(1-amino-1-iminopropan-2-yl)-4-octylbenzamide hydrochloride]",Ki,Human SphK1,55 µM
same,Ki,mouse SphK2,20 µM
same,Serum-induced changes in S1P intracellular concentration,[2],blocked
same,Blocked serum-induced smooth muscle cell proliferation,[3],blocked
same,Cytotoxicity on visual microscopic inspection,[4],not cytotoxic
same,Cytotoxicity/death in cell viability assay,[5],did not induce cytotoxicity/death
"CCCCCCCCc1ccc(C(=O)N[C@@H](C)C(=O)O)cc1 [compound 12, (S)-2-(4-octylbenzamido)propanoic acid]",Inhibition of SphK1,Human SphK1,no inhibition
same,Inhibition of SphK2,mouse SphK2,no inhibition
"CCCCCCCCc1ccc(C(=O)N[C@@H](C)C(N)=O)cc1 [compound 13, (S)-N-(1-amino-1-oxopropan-2-yl)-4-octylbenzamide]",Inhibition of SphK1,Human SphK1,no inhibition
same,Inhibition of SphK2,mouse SphK2,no inhibition
"CCCCCCCCCCCCc1ccc(C(=O)NC2(C(=N)N)CC2)cc1.Cl [compound 23, N-(1-carbamimidoylcyclopropyl)-4-dodecylbenzamide hydrochloride]",Inhibition of diacylglycerol kinase type γ,[6],no inhibition
same,Inhibition of diacylglycerol kinase type δ1,[7],no inhibition
same,Inhibition of diacylglycerol kinase type ζ,[8],no inhibition
same,Inhibition of PKCα,PKCα,no inhibition
"CCCCCCCCCCCCc1ccc(NC(=O)C2(C(=N)N)CC2)cc1.Cl [compound 28, 1-carbamimidoyl-N-(4-dodecylphenyl)cyclopropanecarboxamide hydrochloride]",Ki,mouse SphK2,6 µM
same,Inhibition of diacylglycerol kinase type γ,[6],no inhibition
same,Inhibition of diacylglycerol kinase type δ1,[7],no inhibition
same,Inhibition of diacylglycerol kinase type ζ,[8],no inhibition
same,Inhibition of PKCα,PKCα,no inhibition
B1,Km,[9],5 µM
B2,Km,[10],10 µM
